HTR2A ag – agonists of mouse serotonin 5-HT2A receptor (HTR2A) | P35363 | CHO-K1 mHTR2A beta-arrestin complementation, luminescence; percent of 30 µM serotonin response | activation, % at 7.6 µM | 360,000 compounds, 0.66% hits;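 active means activation above a run cutoff, the mean activation of all tested compounds plus 3 SD, cut at about 14% in these data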;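 further: 0% = plate median of compound wells and 100% = 30 µM serotonin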
Target sequence (P35363 whole entry, looked up): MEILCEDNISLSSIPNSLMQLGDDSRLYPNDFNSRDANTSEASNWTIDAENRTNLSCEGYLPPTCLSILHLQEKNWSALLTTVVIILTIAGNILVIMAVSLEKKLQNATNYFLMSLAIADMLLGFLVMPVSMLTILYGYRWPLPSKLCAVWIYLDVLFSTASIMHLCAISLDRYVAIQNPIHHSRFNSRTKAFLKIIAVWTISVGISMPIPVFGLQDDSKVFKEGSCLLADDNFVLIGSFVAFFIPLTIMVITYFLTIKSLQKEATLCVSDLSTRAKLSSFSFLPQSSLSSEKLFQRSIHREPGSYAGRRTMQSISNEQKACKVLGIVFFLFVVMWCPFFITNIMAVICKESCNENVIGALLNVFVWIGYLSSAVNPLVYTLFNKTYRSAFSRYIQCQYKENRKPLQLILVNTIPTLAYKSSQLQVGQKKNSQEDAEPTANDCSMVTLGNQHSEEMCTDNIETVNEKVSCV
beta cell repl – induces beta-cell replication in MIN6 cells. MIN6 cells proliferation, ATPlite luminescence, 48 h; cells starved in 0.2% serum; 100% = growth in 10% serum. proliferation, % at 10 µM. 330,000 compounds, 0.29% hits. AID 2380;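 active means compounds whose signal lies at least 3.5 SD above the mean of all wells on their plate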;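 further: 0% = DMSO-treated cells in low-serum medium and 100% = 10% serum control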
SR-BI HDL uptake – inhibitors of mouse SR-BI mediated HDL lipid uptake; AID 488896; ldlA[mSR-BI] CHO cells, DiI-HDL uptake fluorescence, 3 h; inhibition, % at 12.5 µM; 320,000 compounds, 0.96% hits; Q61009;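 active means mean replicate inhibition of at least 70% and a set share of replicates each scoring 70 or more; inconclusive means meets just one of the two criteria; inactive means fails both criteria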;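 further: 0% = median of neutral control wells and 100% = median of positive control wells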
SR-BI uptake up – enhances SR-BI lipid uptake from DiI-HDL; CHO ldlA[mSR-BI] cells, DiI-HDL uptake fluorescence, 3 h; 100 = double the neutral-control signal; activation, % at 12.5 µM; 320,000 compounds, 0.096% hits; AID 504775;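 active means mean replicate activation of at least 60% and every replicate at or above 60%; inconclusive means mean or all-replicate condition met, but not both; inactive means mean below 60% and not all replicates reaching 60%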;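 further: 0% = median plate neutral-control signal and 100% = twice that signal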
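Assay system: CHO ldlA[mSR-BI] cells, LDL receptor-null, SR-BI overexpressing; medium: Ham's F12 with 0.5% BSA, HEPES 25 mM, pH 7.4; also added: DiI-HDL 10 µg/mL; timing: 3 h uptake period with compound, 37 °C; signal: DiI fluorescence, bottom read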
Ins promoter up – MIN6 insulin promoter up-regulation. MIN6 insulin promoter-GFP reporter, high-content imaging; stronger effect = higher value. z-score at 5 µM. 190,000 compounds, 0.3% hits;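 active means z-score above 3 at 5 µM with at least 500 cells counted in the well; inconclusive means wells under 500 cells, flagged as cytotoxic or low count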
Calb FLC – C. albicans growth modulation with fluconazole. 300,000 compounds, 0.57% hits. C. albicans CaCi-2 + fluconazole, Alamar Blue growth, 48 h. growth inhibition, % (test concentration not listed);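 active means growth inhibition above about 58% in most replicates, limit read from the data, passing the limit was not always enough; inconclusive means exactly half the replicates above a set limit; inactive means most replicates below a set limit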;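 further: all wells also contain fluconazole at 8 µg/ml as a sub-toxic cotreatment; 0% = median of DMSO wells and 100% = median of geldanamycin control wells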
OPRM1 ag – OPRM1 agonism in mouse HTR2A counterscreen; activation, % at 9.3 µM; shares compounds with HTR2A ag; U2OS OPRM1 beta-arrestin PathHunter, luminescence; DMSO 0%, DAMGO 9.3 µM 100%; 2,300 compounds, 5.3% hits;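 active means mean activation above the mean of DMSO-only wells plus 3 SD, cut at about 0.5% in these data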
HTR2A ag conf – mouse HTR2A agonism confirmed; AID 624381; shares compounds with HTR2A ag; CHO-K1 PathHunter beta-arrestin recruitment, luminescence; DMSO 0%, 30 µM serotonin 100%; 2,300 compounds, 19% hits; activation, % at 7.6 µM;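 active means mean activation across triplicates above the hit threshold derived in the original primary screen, cut at about 15% in these data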
Starred values were filed as active, the others as inactive; ? = inconclusive; / = no result shown. Only some compounds are listed: those with a hit (about 2.4% of all), similar ones and a draw of the others.

SMILES | HTR2A ag | beta cell repl | SR-BI HDL uptake | SR-BI uptake up | Ins promoter up | Calb FLC | OPRM1 ag | HTR2A ag conf
CCc1ccc(S(=O)(=O)Nc2ccncc2)cc1 | 15* | -3 | -25 | 25 | / | -6 | -1 | -3
c1ccc2c(c1)ccc1nnc(-c3ccc4c(c3)OCO4)n12 | 18* | -3 | 5 | -5 | -0.13 | -1 | 0 | 0
Cc1nc2ccccc2n1/N=C/c1cccnc1 | -1 | -1 | -6 | 6 | -0.59 | 11 | / | /
Cc1oc(-c2cccc(Cl)c2)nc1CS(=O)(=O)CC(=O)NCCCN1CCOCC1 | 25* | 2 | -16 | 16 | / | -6 | 0 | -4
CC1CC(C)(C)Nc2ccc(OC(=O)c3ccco3)cc21 (stereo not given) | -7 | -6 | -28 | 28 | 0.4 | 21 | / | /
CC(/C=C/C1(O)C(C)CC(O)CC1(C)C)OC1OC(CO)C(O)C(O)C1O (stereo not given) | 39* | 0 | 9 | -9 | ? | 11 | -1 | -1
CC(C)C[C@H]1CN(CCCC[C@@H]2CNC(=O)C(=O)N2CC2CCCCC2)C(=O)C(=O)N1CCc1ccc(O)cc1 | -3 | / | / | / | / | / | / | /
Cc1ccc(NC(=O)CCC(=O)N/N=C/c2coc3ccccc3c2=O)cc1 | -1 | -3 | / | / | -0.01 | -11 | / | /
CCc1ccccc1Oc1nc(NCCOC)nc2cc(-c3ccccc3)sc12 | 2 | / | / | / | / | / | / | /
CCn1c(SCC(=O)Nc2ccc(OC)c(OC)c2)nc2c(c1=O)SCC2 | 17* | -2 | 12 | -12 | / | 2 | -1 | -4
COC(=O)C1=C(C)Nc2nnnn2C1c1ccccc1Cl (stereo not given) | -1 | 1 | 1 | -1 | -0.65 | -1 | / | /
CC(NC(=O)c1ccc2ccccc2n1)c1ccc(S(N)(=O)=O)cc1 (stereo not given) | 17* | -1 | / | / | / | 27 | 0 | 1
CCOC(=O)C(C)(C)Sc1nc2c(cnn2-c2ccc(C)cc2)c(=O)[nH]1 | -2 | 0 | 41 | -41 | / | -2 | / | /
NC(=O)c1ccc(/C=N/O)[n+](Cc2ccccc2)c1 | 16* | 3 | 7 | -7 | / | -2 | -1 | -3
CC1CN(C)C(C)c2c1oc1ccc(N)cc21 (stereo not given) | 2 | -2 | 2 | -2 | -0.19 | 9 | / | /
CCN(CCO)Cc1csc2ccc(C(C)(C)C)cc12 | -7 | -3 | 61 | -61 | 0.03 | 0 | / | /
CSc1cccc(NC(=S)N(CCCN2CCCC2)Cc2cccs2)c1 | 43* | -2 | 17 | -17 | -1.1 | -31 | -1 | 15*
CN1CCN(S(=O)(=O)c2ccc(C(F)(F)F)cc2)C(c2ccccc2)C1 (stereo not given) | 15* | -2 | -4 | 4 | / | / | 0 | -1
CC(C)CNC(=S)NC(=O)c1csc([N+](=O)[O-])c1 | -2 | 0 | 8 | -8 | -0.41 | -1 | / | /
CCOC(=O)[C@]12CCC=C1N(CCC1=CCCCC1)C(=O)[C@H](CC(=O)N1CCN(C(=O)c3ccco3)CC1)C2 | 3 | / | / | / | / | / | / | /
CCN1/C(=C/c2ccc3cc(C)ccc3[n+]2CC)Sc2ccccc21 | -8 | -6 | 62 | -62 | / | / | / | /
CNc1nc(NC#N)nc(SC)n1 | 2 | -1 | / | / | -0.16 | 2 | / | /
COc1cc(CN2CCN(c3ncccn3)CC2)cc(OC)c1 | 21* | -2 | -7 | 7 | / | 10 | -1 | 121*
COC(=O)CCCC1=CC2=C(c3ccccc3)C(=O)C(C)(OC(=O)C3CCCC3)C(=O)C2=CN1CCc1ccccn1 (stereo not given) | 15* | -5 | -6 | 6 | -1.1 | 7 | 0 | -5
Cc1ccncc1CNC(=O)c1ccccc1 | 16* | / | -16 | 16 | / | / | 0 | 0
SMILES | HTR2A ag | beta cell repl | SR-BI HDL uptake | SR-BI uptake up | Ins promoter up | Calb FLC | OPRM1 ag | HTR2A ag conf
Cc1ccc(-c2nc3ccccc3c(=O)n2O)cc1 | -1 | -2 | 9 | -9 | / | 5 | / | /
COc1cc2ccc(C(=O)O)cc2cc1OC | 3 | / | / | / | / | / | / | /
CN1CCc2cccc3c2[C@H]1Cc1ccc(O)c(O)c1-3 | 44* | -6 | 14 | -14 | / | / | 0 | 125*
CC(C)C[C@@H](CN1CCC[C@H]1CN1C(=O)C(=O)NC[C@@H]1Cc1ccccc1)N1C[C@H](Cc2ccc(O)cc2)N(CC2CCCCC2)C(=O)C1=O | 15* | / | / | / | / | / | 0 | -3
c1ccc(Cc2nnc(Sc3ccccc3)c3ccccc23)cc1 | 26* | -6 | -3 | 3 | / | 7 | 0 | 9
CN1C(=O)NC(c2ccc(O)cc2)C2=C1CN(c1ccccc1)C2=O (stereo not given) | -1 | -1 | / | / | / | -2 | / | /
CCC1=C(OC(=O)N(CC)CC)N2C(=O)OC(=NCC3CC3)[C@]2(C)[C@H]2C1=CC[C@H]1C(=O)N(CC)C(=O)[C@H]12 | 16* | 0 | -2 | 2 | -0.67 | -16 | 0 | 0
CC(C)n1ncc2c(C(=O)N3CCN(c4ccccc4)CC3)cc(-c3ccccc3)nc21 | -6 | -8 | -1 | 1 | / | / | / | /
Cc1cc(=O)[nH]c(SCc2cccc3ccccc23)n1 | 2 | 4 | -9 | 9 | / | 14 | / | /
O=C(NCCc1ccc(O)c(O)c1)C1COc2ccccc2O1 (stereo not given) | 14* | 0 | 1 | -1 | / | 0 | 0 | 23*
CC(C)c1cc2c(c(O)c1O)[C@@]13CCCC(C)(C)C1CC2OC3=O (stereo not given in full) | -4 | -6 | -17 | 17 | / | 0 | / | /
O=C(C1CCCN(S(=O)(=O)c2ccc(Br)cc2)C1)N1CCN(Cc2ccccc2)CC1 (stereo not given) | -8 | -2 | 1 | -1 | / | -9 | / | /
CCc1ccc(NC(=O)CSc2nc3ccccc3c(=O)n2CCCN2CCC(C)CC2)cc1 | 48* | -6 | -15 | 15 | -1.1 | -16 | 0 | 20*
Cn1cc(-c2coc3c(C(=O)NCc4cccs4)cccc23)cn1 | -7 | / | / | / | / | / | / | /
COc1ccc(C(C(=O)NC2CCCCC2)N(C(=O)c2ccco2)c2ccc(-n3cnnn3)c(C)c2)cc1 (stereo not given) | 2 | 2 | / | / | / | -7 | / | /
COc1ccc(C(=O)CC(=O)C(=O)NCCc2cccc(C)c2)cc1 | 17* | -2 | 7 | -7 | 0.13 | -25 | 0 | -3
COc1ccc(S(=O)(=O)NC(C)C(=O)NCc2cccnc2)cc1C (stereo not given) | 15* | -2 | -17 | 17 | / | -1 | 0 | -1
COC(=O)C1CCN(c2ccc([N+](=O)[O-])cc2)CC1 | 8 | 2 | -24 | 24 | -0.06 | -13 | / | /
CC1=C(C(=O)N2CCCCCC2)CC(CC(=O)NC2CCCC2)C(=O)N1Cc1ccccc1 (stereo not given) | 12 | / | / | / | / | / | / | /

Screens: PubChem BioAssay, several laboratories
